Measured values: PMC4984525 (Cancer, 2011)
Entries after “also recorded” stand apart in the source; their conditions may differ.

Legend:
[1] = Plasma pharmacokinetics of ARRY-520; assay type: in vivo, human; settings: human, plasma, intravenous
HT-29 = HT-29 subcutaneous xenograft, mouse; cited from earlier work
[2] = tested on: Peripheral blood mononuclear cells (PBMCs); assay: Pharmacodynamics: spindle morphology by confocal imaging; assay type: cell-based, human
HCT15 = HCT15 subcutaneous xenograft, mouse; cited from earlier work
K562 = K562 subcutaneous xenograft, mouse; cited from earlier work
tumor cell = settings: background statement; cited from earlier work
HCT-116 = HCT-116 subcutaneous xenograft, mouse; cited from earlier work
[3] = tested on: relapsed or refractory AML or high-grade myelodysplastic syndromes; assay: Clinical efficacy; assay type: in vivo, human
Procedure, shortened: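 Open-label, multicentre dose escalation in patients ≥17 y (ECOG 0–2). Test compound given IV over 1 h, on Day 1 (from 2.5 mg/m2) or on Days 1, 3 and 5 (from 0.8 mg/m2/day). Escalation steps were 50%, then 30%. Complete and partial remissions were scored during induction and later cycles; MDS used modified IWG criteria. Hydroxyurea was allowed during days 1–14.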

[4] = tested on: patients with advanced or refractory myeloid leukemias; assay: Phase 1 dose-escalation: safety, DLT and MTD; assay type: in vivo

`CON(C)C(=O)N1N=C(c2cc(F)ccc2F)S[C@@]1(CCCN)c1ccccc1` [ARRY-520] showed a Vd ([1]; 3.6 mg/m^2, Vss, Schedule 2, Cycle 1 Day 1, 3.6 mg/m^2 (N=1), mean) of 278 L, a Vd ([1]; 3.6 mg/m^2, Vss, Schedule 2, Cycle 1 Day 5, 3.6 mg/m^2 (N=1), mean) of 202 L and a half-life ([1]; 3.6 mg/m^2, t1/2, Schedule 2, Cycle 1 Day 1, 3.6 mg/m^2 (N=1), median (min-max)) of 18.7 h. It also gave a half-life ([1]; 3.6 mg/m^2, t1/2, Schedule 2, Cycle 1 Day 5, 3.6 mg/m^2 (N=1), median (min-max)) of 108 h, an AUC(0-inf) ([1]; 3.75 mg/m^2) of 1480 ng·h/mL and a clearance ([1]; 3.75 mg/m^2, CL, Schedule 1, Cycle 1 Day 1, 3.75 mg/m^2 (N=1), geometric mean) of 113 mL/min. It also gave a Cmax ([1]; 3.75 mg/m^2, Cmax, Schedule 1, Cycle 1 Day 1, 3.75 mg/m^2 (N=1), geometric mean) of 31.1 ng/mL, an MRT ([1]; 3.75 mg/m^2, MRT, Schedule 1, Cycle 1 Day 1, 3.75 mg/m^2 (N=1), median (min-max)) of 127 h and a Tmax ([1]; 3.75 mg/m^2, Tmax, Schedule 1, Cycle 1 Day 1, 3.75 mg/m^2 (N=1), median (min-max)) of 1 h. It also gave a Vd ([1]; 3.75 mg/m^2, Vss, Schedule 1, Cycle 1 Day 1, 3.75 mg/m^2 (N=1), mean) of 857 L, a half-life ([1]; 3.75 mg/m^2, t1/2, Schedule 1, Cycle 1 Day 1, 3.75 mg/m^2 (N=1), median (min-max)) of 100 h and an AUC(0-inf) ([1]; 4.5 mg/m^2) of 3000 ng·h/mL. It also gave a clearance ([1]; 4.5 mg/m^2, CL, Schedule 1, Cycle 1 Day 1, 4.5 mg/m^2 (N=4), geometric mean (geometric %CV)) of 49.2 mL/min, a Cmax ([1]; 4.5 mg/m^2, Cmax, Schedule 1, Cycle 1 Day 1, 4.5 mg/m^2 (N=4), geometric mean (geometric %CV)) of 53.4 ng/mL and an MRT ([1]; 4.5 mg/m^2, MRT, Schedule 1, Cycle 1 Day 1, 4.5 mg/m^2 (N=4), median (min-max)) of 142 h. For the same molecule, the Tmax ([1]; 4.5 mg/m^2, Tmax, Schedule 1, Cycle 1 Day 1, 4.5 mg/m^2 (N=4), median (min-max)) was 1.01 h, the Vd ([1]; 4.5 mg/m^2, Vss, Schedule 1, Cycle 1 Day 1, 4.5 mg/m^2 (N=4), mean (%CV)) was 340 L and the half-life ([1]; 4.5 mg/m^2, t1/2, Schedule 1, Cycle 1 Day 1, 4.5 mg/m^2 (N=4), median (min-max)) was 100 h. The AUC(0-inf) ([1]; 5.6 mg/m^2) was 2520 ng·h/mL, the clearance ([1]; 5.6 mg/m^2, CL, Schedule 1, Cycle 1 Day 1, 5.6 mg/m^2 (N=2), geometric mean) was 71.7 mL/min and the Cmax ([1]; 5.6 mg/m^2, Cmax, Schedule 1, Cycle 1 Day 1, 5.6 mg/m^2 (N=2), geometric mean) was 49.6 ng/mL. The MRT ([1]; 5.6 mg/m^2, MRT, Schedule 1, Cycle 1 Day 1, 5.6 mg/m^2 (N=2), median (min-max)) was 131 h, the Tmax ([1]; 5.6 mg/m^2, Tmax, Schedule 1, Cycle 1 Day 1, 5.6 mg/m^2 (N=2), median (min-max)) was 0.959 h and the Vd ([1]; 5.6 mg/m^2, Vss, Schedule 1, Cycle 1 Day 1, 5.6 mg/m^2 (N=2), mean) was 515 L. For the same molecule, the half-life ([1]; 5.6 mg/m^2, t1/2, Schedule 1, Cycle 1 Day 1, 5.6 mg/m^2 (N=2), median (min-max)) was 92.5 h, the clearance ([1]; CL, Schedule 1, Cycle 1 Day 1, Schedule Total (N=10), geometric mean (geometric %CV)) was 56 mL/min and the clearance ([1]; CL, Schedule 2, Cycle 1 Day 1, Schedule Total (N=18), geometric mean (geometric %CV)) was 119 mL/min. For the same molecule, the clearance ([1]; CL, Schedule 2, Cycle 1 Day 5, Schedule Total (N=18), geometric mean (geometric %CV)) was 19.8 mL/min, the clearance ([1]; CL, range across cohorts, Schedule 1, Cycle 1) was 44.8 to 113 mL/min and the MRT ([1]; MRT, Schedule 1, Cycle 1 Day 1, Schedule Total (N=10), median (min-max)) was 127 h. For the same molecule, the Tmax ([1]; Tmax, Schedule 1, Cycle 1 Day 1, Schedule Total (N=10), median (min-max)) was 1 h, the Tmax ([1]; Tmax, Schedule 2, Cycle 1 Day 1, Schedule Total (N=18), median (min-max)) was 1 h and the Tmax ([1]; Tmax, Schedule 2, Cycle 1 Day 5, Schedule Total (N=18), median (min-max)) was 1 h. It also gave a Vd ([1]; Vss, Schedule 1, Cycle 1 Day 1, Schedule Total (N=10), mean (%CV)) of 446 L, a Vd ([1]; Vss, Schedule 2, Cycle 1 Day 1, Schedule Total (N=18), mean (%CV)) of 306 L and a Vd ([1]; Vss, Schedule 2, Cycle 1 Day 5, Schedule Total (N=18), mean (%CV)) of 191 L. For the same molecule, the clearance ([1]; clearance, plasma PK, abstract summary) was about 50 mL/min, the clearance ([1]; geometric mean CL, Schedule 1, Cycle 2, all patients, N=4) was 50.3 mL/min and the MRT ([1]; median MRT, Schedule 1) was 127 h. The half-life ([1]; median terminal t1/2, plasma PK, summary) was over 90 h, the half-life ([1]; t1/2, Schedule 1, Cycle 1 Day 1, Schedule Total (N=10), median (min-max)) was 98.6 h and the half-life ([1]; t1/2, Schedule 2, Cycle 1 Day 1, Schedule Total (N=18), median (min-max)) was 26.1 h. The anti-cancer efficacy (HT-29) was “demonstrated anti-cancer efficacy”, the “Aberrant spindles (with misaligned DNA) in PBMCs” value ([2]; Cycle 1, Day 5, patients dosed at 1.2 mg/m^2/day (after 3 doses)) was “observed in some PBMCs; also recorded: Aberrant spindles are observed; also recorded: abnormal spindles were observed” and the “Monopolar spindles in blood mononuclear cells” value ([2]; DAPI nucleic acid stain and anti-tubulin antibodies) was “Monopolar spindles were observed”. The anti-cancer efficacy (HCT15) was “demonstrated anti-cancer efficacy”, the anti-cancer efficacy (K562) was “demonstrated anti-cancer efficacy” and the “concentrations inducing mitotic arrest and tumor cell death” value (tumor cell) was “sub-nanomolar”. For the same molecule, the anti-cancer efficacy (HCT-116) was “demonstrated anti-cancer efficacy”, the “partial response, %” value ([3]; 34 patients with efficacy data) was 3% and the “partial response, patients n” value ([3]; 34 patients with efficacy data) was 1. The complete remissions ([3]; heavily pretreated relapsed/refractory AML or MDS) was “did not observe complete remissions”, the “MTD, total dose” value ([4]; Schedule 2 (Days 1, 3 and 5)) was 4.5 mg/m^2 and the “died within 30 days following discontinuation of ARRY-520, %” value ([4]; all patients) was 17%. The “died within 30 days following discontinuation of ARRY-520, patients n” value ([4]; all patients) was 6, the “Grades 3 or 4 reversible drug-related myelosuppression, patients” value ([4]; human, in vivo) was 33/36 and the “adverse events leading to discontinuation, % of patients” value ([4]; human, in vivo) was 8%. The “adverse events leading to discontinuation, patients n” value ([4]; human, in vivo) was 3, the “asymptomatic Grade 1 QTc prolongation, % of patients” value ([4]; human, in vivo) was 22% and the “asymptomatic Grade 1 QTc prolongation, patients n” value ([4]; human, in vivo) was 8. The “asymptomatic Grade 2 QTc prolongation, % of patients” value ([4]; human, in vivo) was 3%, the “asymptomatic Grade 2 QTc prolongation, patients n” value ([4]; human, in vivo) was 1 and the “drug-related SAE bacteremia, %” value ([4]; human, in vivo) was 3%. For the same molecule, the “drug-related SAE diarrhea, %” value ([4]; human, in vivo) was 3%, the “drug-related SAE exfoliative rash, %” value ([4]; human, in vivo) was 3% and the “drug-related SAE hyperbilirubinemia, %” value ([4]; human, in vivo) was 3%. For the same molecule, the “drug-related SAE neutropenic fever, %” value ([4]; human, in vivo) was 8%, the “drug-related SAE palmar-plantar erythrodysesthesia, %” value ([4]; human, in vivo) was 6% and the “drug-related SAE pancytopenia, %” value ([4]; human, in vivo) was 3%. For the same molecule, the “drug-related SAE stomatitis, %” value ([4]; human, in vivo) was 3%, the “patients with one or more SAEs related to study drug, %” value ([4]; human, in vivo) was 28% and the “Dose-limiting toxicities (DLT)” value ([4]; in vivo) was “mucositis, exfoliative rash, hand-foot syndrome and hyperbilirubinemia”. The Neurotoxicity ([4]; in vivo) was “not observed” and the “other clinically significant ECG changes” value ([4]; in vivo) was “No other clinically significant ECG changes were observed”.
